MC4R barr agon: MC4R agonists recruiting beta-arrestin, primary screen, cell-based, luminescence, agonist arm of biased-ligand search. 0.98% of 360,000 active. U2OS MC4R beta-arrestin complementation; percent of melanotan II response, DMSO zero. activation, % at 8.9 µM. Melanocortin receptor 4 (Homo sapiens), P32245;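 active = activation above a per-plate cutoff, the mean activation of sample wells on that plate plus 3 SD, cut at about 8% in these data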
MC4R antagonist: MC4R antagonists of cAMP signaling, primary screen, cell-based, TR-FRET, antagonist arm of biased-ligand search; Melanocortin receptor 4 (Homo sapiens), P32245; MC4R-expressing cells, MTII-stimulated cAMP, LANCE TR-FRET; inhibition, % at 6.5 µM; 0.48% of 360,000 active; AID 540295, 2011;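 active = inhibition above its plate's cutoff, the mean of tested wells on that plate plus 3 SD, cut at about 29% in these data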;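 note: 0% = Melanotan II alone and 100% = Melanotan II plus saturating MCL0020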
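Assay system: human MC4R-expressing U2OS cells; reagent: Melanotan II stimulation of cells; dosing: 6.5 µM single dose; timing: compound 30 min, challenge 1 h, detection 1 h; signal: TR-FRET cAMP assay; replicates: one well per compound, no replicates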
SMARCA2 activ: SMARCA2 (BRM) function activators, primary screen, cell-based, luminescence, high throughput. AID 652017, 2013. 1% of 370,000 active. MG213 cells, MMTV-luciferase reporter, dexamethasone, overnight. activation, % at 9.1 µM; in the data active = activation above about 7.8%;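 note: 0% = vehicle wells and 100% = reference activator wells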
MPTP inh: mitochondrial permeability transition pore inhibitors, primary screen, biochemical, isolated mouse mitochondria, absorbance | AID 602449, 2012 | inhibition, % at 10 µM | 1.4% of 360,000 active | Ca2+ swelling absorbance, 30 min;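 active = inhibition of 50% or more, scaled per plate between neutral and stimulator controls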;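 note: 0% = DMSO wells given calcium and 100% = 1 mM EGTA wells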
ATG4B inh: ATG4B protease inhibitors, primary screen, biochemical, fluorescence, uHTS | Cysteine protease ATG4B (Homo sapiens), Q9Y4P1 | ATG4B cleavage of LC3-PLA2, NBD-HPC fluorescence, 1 h | inhibition, % at 8.33 µM | 0.51% of 340,000 active; in the data active = inhibition above about 40%
Target sequence (Q9Y4P1 whole entry, looked up): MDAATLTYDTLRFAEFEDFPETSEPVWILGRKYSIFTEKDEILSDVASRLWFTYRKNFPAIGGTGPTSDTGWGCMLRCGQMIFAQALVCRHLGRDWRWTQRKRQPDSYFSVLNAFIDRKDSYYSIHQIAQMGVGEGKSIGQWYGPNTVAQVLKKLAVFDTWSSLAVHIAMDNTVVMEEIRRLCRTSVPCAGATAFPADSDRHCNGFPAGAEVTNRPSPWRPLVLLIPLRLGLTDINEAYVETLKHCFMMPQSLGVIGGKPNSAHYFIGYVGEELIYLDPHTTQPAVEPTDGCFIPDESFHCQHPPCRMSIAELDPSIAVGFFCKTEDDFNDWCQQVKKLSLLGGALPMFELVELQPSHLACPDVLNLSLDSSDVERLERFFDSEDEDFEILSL
MC4R barr conf: MC4R beta-arrestin agonists, retest, confirmation, cell-based, luminescence, U2OS. shares compounds with MC4R barr agon. activation, % at 8.9 µM. 31% of 2,400 active. U2OS MC4R beta-arrestin recruitment; scaled DMSO 0%, Melanotan II 100%;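 active = mean activation across replicates above the hit cutoff set in the earlier primary screen, cut at about 8% in these data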
MOR DOR agonist: agonists of MOR-DOR heterodimerization, counter-screen for MC4R biased agonist project, cell-based, luminescence; shares compounds with MC4R barr agon; U2OS PathHunter beta-arrestin, beta-gal luminescence; percent of deltorphin B response, DMSO zero; activation, % at 9.2 µM; 5.8% of 2,400 active; AID 602194, 2012;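 active = mean activation across replicates exceeds the hit threshold derived in the earlier primary screen, cut at about 18% in these data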;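 note: 100% = deltorphin B at 0.9 µM final and 0% = DMSO alone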
* = called active by the depositor; . = no result given. This is a sample that favours compounds with a hit; in the whole collection about 4.1% have one here.

SMILES | MC4R barr agon | MC4R antagonist | SMARCA2 activ | MPTP inh | ATG4B inh | MC4R barr conf | MOR DOR agonist
C#CCNC(=O)C[C@H]1C[C@@]2(C(=O)OC)C(=C[C@H](C3CCCC3)O[C@@H]2C)N(CCc2ccc(OC)c(OC)c2)C1=O | . | . | -2 | . | . | . | .
O=c1oc2ccccc2cc1-c1cn2ccccc2n1 | 11* | -2 | 0 | -12 | -6 | 1 | 5
CCOC(=O)c1oc2ccccc2c1NC(=O)COc1ccc(F)cc1 | 37* | -6 | . | 0 | 2 | 25* | 21*
COC(=O)[C@H]1C[C@@]2(n3ccc4ccccc43)c3ccccc3N(S(=O)(=O)c3ccccc3)[C@H]2N1 | . | . | -4 | . | . | . | .
Cc1[nH]c2ccccc2c1C(=O)c1c(N)[nH]c(C(=O)c2ccc(Br)cc2)c1-c1ccc(Br)cc1 | . | . | -4 | . | . | . | .
Cc1cc(NC(=O)CCSc2nc(-c3ccco3)cc(C(F)(F)F)n2)no1 | 9.9* | 8 | 1 | -1 | -10 | 3 | 6
COc1ccc(OCCCC(=O)Nc2cccc(SC)c2)cc1 | 0 | 0 | -4 | 1 | 8 | . | .
CCNC(=O)OC[C@H]1O[C@H](C#Cc2ccc(C(C)(C)C)cc2)C=C[C@H]1OC(C)=O | . | . | -3 | . | . | . | .
COc1ccc(NC(=O)CN(C)C(=O)/C=C/c2ccc(OCc3ccccc3)cc2)cc1 | 19* | -1 | -2 | 2 | -5 | 8 | 12
Cc1cc(F)cc(-c2cc(C(=O)NCc3ccc(C(F)(F)F)cc3)[nH]n2)c1 | 14* | 7 | 0 | 19 | . | 3 | 6
Cc1ccsc1C=Nn1c(-c2n[nH]c3c2CCC3)n[nH]c1=S | . | . | -7 | . | . | . | .
CCOC(=O)[C@]12CCCC=C1N(Cc1ccc(OC)cc1)C(=O)[C@@H]2CC(=O)NCCCCc1ccccc1 | . | . | -3 | . | . | . | .
C=CCn1c(SCC(=O)Nc2ncc(Cc3ccc(C)c(Cl)c3)s2)nnc1-c1ccncc1 | 30* | 4 | -5 | 5 | -4 | 16* | 3
Cc1ccc(NC(=O)c2ncn(CCCN3CCN(Cc4cccc5ccccc45)CC3)n2)cc1C | 16* | 6 | -5 | 3 | -9 | 26* | 9
CCCCCc1ccc(OCCCC[n+]2ccccc2)c(CCCCC)c1 | 10* | 16 | . | 9 | 13 | 8.3* | 2
Cc1cccc(NC(=O)C2C3CCC4C(CCC32)C4(Cl)Cl)c1 (centres undefined) | 13* | 7 | -2 | 41 | -1 | 2 | 2
O=C(N[C@H](C(=O)N1CCC[C@H]1C(=O)NCCc1ccccc1Cl)c1ccccc1)c1ccco1 | . | . | -4 | . | . | . | .
COc1cc(OC)nc(Nc2nc(C(N)Cc3ccc(Cl)cc3)cs2)n1 (centres undefined) | 21* | -1 | -2 | 2 | . | 7 | 11
O=C(NCc1ccc2c(c1)OCO2)Nc1ccc2ccccc2c1 | 11* | -4 | 2 | 2 | -5 | 0 | 5
O=C(Nc1ccc(NC(=O)c2cccs2)cc1)c1cccs1 | 3 | 12 | 4 | 0 | 6 | . | .
COc1ccc(S(=O)(=O)Nc2cccc(S(=O)(=O)N3CCCCCC3)c2)cc1 | 3 | 3 | -3 | 2 | 18 | . | .
CCCCOc1ccc(C(C)NC(=O)CCS(=O)(=O)Cc2ccccc2Cl)cc1 (centres undefined) | 11* | 6 | -1 | 0 | 15 | 3 | 4
O=C(NCc1ccncc1)Nc1ccc(Cc2ccc(NC(=O)NCc3ccncc3)cc2)cc1 | -1 | 1 | -5 | -1 | . | . | .
C[C@H]1CCC/C=C/C(=O)c2c(cc(O)c(Cl)c2O)CC(=O)O1 | . | . | -1 | . | . | . | .
CCCC(=O)N1CCC(NS(=O)(=O)c2ccc3c(c2)CCN3C(C)=O)CC1 | . | . | -6 | . | . | . | .
SMILES | MC4R barr agon | MC4R antagonist | SMARCA2 activ | MPTP inh | ATG4B inh | MC4R barr conf | MOR DOR agonist
O=C(c1cc(-c2ccc(O)cc2)on1)N1CCN(c2ccc(F)cc2)CC1 | 11* | 11 | -1 | 0 | -5 | -1 | 6
COc1ccc(CCNC(=O)/C(C#N)=C2\N=C(NC(=O)c3ccco3)c3ccccc32)cc1 | 14* | 4 | -2 | 7 | -8 | -1 | 2
O=C(O)c1cc(N/N=C/c2ccc(-c3ccccc3)cc2)ccc1Cl | 0 | 8 | 3 | 4 | 31 | . | .
CCOc1ccc(C2C(C#N)=C(N)SC(N)=C2C#N)cc1OCC | -1 | 6 | -1 | 6 | 3 | . | .
COc1cc(/C=C(\C#N)c2nc3ccccc3s2)ccc1OCC(=O)Nc1ccccc1 | 49* | 3 | . | 2 | 5 | 30* | 10
CCOC(=O)[C@@]12CCC3=C1N(CCC3)C(=O)[C@H](CC(=O)NCCCN1CCCC1=O)C2 | . | . | 0 | . | . | . | .
CCOC(=O)c1c(C)[nH]c(C(=O)Cn2nnc(-c3ccc(Cl)cc3)n2)c1C | 18* | 10 | 1 | 14 | -4 | 11* | 5
Cc1ccc(C(=O)C2CCN(CC(=O)N3CCCC3)CC2)cc1 | . | . | -5 | . | . | . | .
CC(=O)Nc1cc(-c2ccc(N3CCN(C)CC3)cc2)cn2c(-c3cccc(C(C)=O)c3)cnc12 | 6 | -1 | -2 | 1 | . | . | .
Cc1ccc(-n2nc3c4c(cccc4c2=O)-c2ccccc2-3)cc1 | 21* | 8 | 1 | 3 | 7 | 10* | 6
CCOC(=O)c1c(C)[nH]c(C(=O)OCc2ccc([N+](=O)[O-])cc2)c1C | 17* | 1 | 0 | 0 | 3 | 4 | 4
CCCCCCCCN1C(=O)[C@@H](CC(=O)NCCCOCCCC)C[C@@]2(C(=O)OC)C1=C[C@H](C(C)C)O[C@@H]2C1CC1 | . | . | -3 | . | . | . | .
Cc1ccccc1CN1CCc2c(OCC(=O)N3CCCc4ccccc43)cccc2C1=O | -2 | 5 | -1 | 8 | 28 | . | .
COCCCN1C(=O)[C@H](CC(=O)NCc2cccc3ccccc23)[C@]2(C(=O)OC)CCCCC=C12 | . | . | -3 | . | . | . | .
Cc1cccc(-c2nsc(SCC(=O)Nc3nccs3)n2)c1 | 13* | 6 | -3 | 2 | -8 | 0 | 8
COc1ccc(/C=N\NS(=O)(=O)c2ccc(Cl)cc2)cc1COc1ccccc1[N+](=O)[O-] | 18* | 9 | 0 | -1 | -18 | 10* | 6
N#Cc1c(N)c(C#N)c(-c2ccc3c(c2)OCO3)c2c1CCCC2 | 10* | 5 | 5 | -1 | 5 | 2 | 4
COC(=O)C1CCN(C(=O)COC(=O)c2ccc3[nH]c4c(c3c2)CCCC4)CC1 | -1 | 12 | 0 | 6 | -8 | . | .

Screens as filed in PubChem.
